The record followed here is ChEMBL document CHEMBL4622914, “Development of a bioavailable boron-containing PI-103 Bioisostere, PI-103BE” (Bioorg Med Chem Lett, 2020).

SMILES strings stand for the structures.

For one data set, the system named is A549. Briefly: Antiproliferative activity against human A549 cells assessed as reduction in cell viability incubated for 4 days by coulter counter method. The class given is functional, cell-based. An outline of the steps:
(§1)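 Cancer cells were seeded at 50,000 per well in DMEM with 5% FBS. They were exposed to six compound doses for 4 days, with DMSO as vehicle control and a reference inhibitor as positive control. Cells were counted by Coulter counter. Survival ratio is treated cell number over vehicle cell number. IC50 was taken from dose–response curves. Triplicate experiments.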

The next data set has as its system MDA-MB-231. Briefly: Antiproliferative activity against human MDA-MB-231 cells assessed as reduction in cell viability incubated for 4 days by coulter counter method. The class given is functional, cell-based. An outline of the steps: as §1
For the next data set, the system named is HeLa. Briefly: Antiproliferative activity against human HeLa cells assessed as reduction in cell viability incubated for 4 days by coulter counter method. The class given is functional, cell-based. An outline of the steps:
as §1

The next data set relates to CWR22R. As to the kind of experiment: Antiproliferative activity against human 22Rv1 cells assessed as reduction in cell viability incubated for 4 days by coulter counter method. The class given is functional, cell-based. In a few lines:
as §1

Another data set concerns PC-3. Briefly: Antiproliferative activity against human PC3 cells assessed as reduction in cell viability incubated for 4 days by coulter counter method. The class given is functional, cell-based. The following applies: PC-3, 96 h. In a few lines:
(§2)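 Cells seeded at 50,000 per well in DMEM with 5% FBS, exposed to six concentrations of compound for 4 days; DMSO as vehicle control. Cell numbers counted on a Coulter counter; survival ratio = treated/vehicle cell count. IC50 taken from dose-response curves. Triplicate experiments, mean ± SD.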

Another data set deals with SK-OV-3. As to the kind of experiment: Antiproliferative activity against human SKOV3 cells assessed as reduction in cell viability incubated for 4 days by coulter counter method. The class given is functional, cell-based. As to conditions: SK-OV-3, 96 h. In a few lines: as §2
Data set [1] can be described thus: Stability of compound in cell culture medium assessed as compound hydrolysis measured after 0.5 hrs. The class given is physicochemical.
Data set [2] in a line: Stability of compound in cell culture medium assessed as compound hydrolysis measured after 1 hr. The class given is physicochemical.
The nature of data set [3]: Stability of compound in cell culture medium assessed as compound hydrolysis measured after 3 hrs. The class given is physicochemical.
Data set [4] is described as follows: Stability of compound in cell culture medium assessed as compound hydrolysis measured after 8 hrs. The class given is physicochemical.
Data set [5] in a line: Stability of compound in cell culture medium assessed as compound hydrolysis measured after 24 hrs. The class given is physicochemical.
A short description of data set [6]: Drug concentration in ovariectomized nu/nu mouse plasma at 10 mg/kg, ip measured after 0.5 hrs by UHPLC-MS analysis. The class given is ADME, organism-based. As to conditions: female.
Data set [7] in a line: Drug concentration in ovariectomized nu/nu mouse plasma at 10 mg/kg, ip measured after 1 hr by UHPLC-MS analysis. The class given is ADME, organism-based. As to conditions: female.
Data set [8] in a line: Drug concentration in ovariectomized nu/nu mouse plasma at 10 mg/kg, ip measured after 3 hrs by UHPLC-MS analysis. The class given is ADME, organism-based. As to conditions: female.
Data set [9] can be described thus: Drug concentration in ovariectomized nu/nu mouse plasma at 10 mg/kg, ip measured after 8 hrs by UHPLC-MS analysis. The following applies: female. The class given is ADME, organism-based.
Data set [10] can be described thus: Cmax in ovariectomized nu/nu mouse at 10 mg/kg, ip measured upto 24 hrs by UHPLC-MS analysis. The class given is ADME, organism-based. More on the design: dose 10 mg/kg, route intraperitoneal. The following applies: female, in vivo.
A short description of data set [11]: Tmax in ovariectomized nu/nu mouse at 10 mg/kg, ip measured upto 24 hrs by UHPLC-MS analysis. The class given is ADME, organism-based. As to conditions: female, in vivo.
The nature of data set [12]: Half life in ovariectomized nu/nu mouse at 10 mg/kg, ip measured upto 24 hrs by UHPLC-MS analysis. The class given is ADME, organism-based. As to conditions: female, in vivo. In a few lines:
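Female ovariectomized Nu/Nu mice, 4–6 weeks old, received a single 10 mg/kg i.p. dose as an ethanol solution. Blood was drawn from the orbital sinus at 0.5, 1, 3, 8 and 24 h, one sampling per group, into EDTA. Plasma was spun at 4 °C and stored at −80 °C. Parent and metabolites were quantified by C18 UHPLC–TSQ Vantage MS/MS.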

Data set [13] in a line: AUC in ovariectomized nu/nu mouse at 10 mg/kg, ip measured upto 24 hrs by UHPLC-MS analysis. The class given is ADME, organism-based. The arrangement: dose 10 mg/kg, time < 24 hr, route intraperitoneal. The following applies: female, in vivo.

In general, IC50 refers to the point on the concentration scale where inhibition reaches its midpoint. By Cmax is commonly meant the maximum level reached in the sampled fluid or tissue. One may read the Tmax as the time from dosing to the highest level. What is called half-life is the time in which the quantity being followed falls by half. Read a low half-life as fast loss. The term AUC denotes concentration integrated over time. A low value points to less exposure. Take `Oc1cccc(-c2nc(N3CCOCC3)c3oc4ncccc4c3n2)c1` [PI-103]: the IC50 with A549 (A549, 96 h) was determined as 0.18 µM; with MDA-MB-231 (MDA-MB-231, 96 h) it was 0.14 µM; in the data set with HeLa (96 h), 0.16 µM; with CWR22R (22Rv1, 96 h), 0.1 µM; in the data set with PC-3 it was 0.17 µM; in the data set with SK-OV-3 it was 0.11 µM. The Drug degradation came out at 0.05 µM in [1]; 0.08 µM in [2]; 0.12 µM in [3]; 0.12 µM in data set [4]; 0.14 µM in [5]. The compound further registered a concentration at 0.5 h in data set [6] of 0.1 ng/mL. Moreover, the concentration at 1 h in data set [7] came out at 1.4 ng/mL. The same compound showed a concentration at 3 h in data set [8] of 1 ng/mL. This compound registered a concentration at 8 h in data set [9] of 0.3 ng/mL. The compound also yielded a Cmax in [10] of 1.4 ng/mL. The Tmax in data set [11] turned out to be 1 h. The same compound showed a half-life in data set [12] of 2 h. This compound came in with an area under the curve (AUC) at 24 h in data set [13] of 9.7 ng·h/mL.

Turning to `OB(O)c1cccc(-c2nc(N3CCOCC3)c3oc4ncccc4c3n2)c1`, the Activity entry with A549, with MDA-MB-231, in the data set with HeLa and with CWR22R was “Dose-dependent effect” each time. Further, the Drug degradation was determined as 2.39 µM in data set [1]; 3.08 µM in data set [2]; 3.52 µM in [3]; 3.55 µM in data set [4]; 3.53 µM in data set [5].
